The target in test [1] is T1, von Hippel-Lindau disease tumor suppressor/Bcl-2-like protein 1 (Homo sapiens, UniProt Q07817+P40337). Description: Protac activity at VHL/BCL-XL in human MOLT-4 cells assessed as decrease in BCL-XL protein level by densitometric analysis. Format: cell-based. Summed up: (§1)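 MOLT-4 or RS4;11 cells were treated at a range of concentrations for 16 h. BCL-XL was immunoblotted with β-actin loading control, and band densitometry was normalised to β-actin. Mean ± SD of three independent experiments in triplicate.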
Target sequence in this assay (Q07817 whole entry): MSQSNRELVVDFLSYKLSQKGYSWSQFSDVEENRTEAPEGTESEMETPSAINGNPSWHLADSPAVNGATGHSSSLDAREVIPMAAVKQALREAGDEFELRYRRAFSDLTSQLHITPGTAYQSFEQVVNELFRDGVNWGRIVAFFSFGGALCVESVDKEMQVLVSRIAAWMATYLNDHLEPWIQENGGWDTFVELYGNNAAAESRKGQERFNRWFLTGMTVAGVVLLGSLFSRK
Target sequence in this assay (P40337 whole entry): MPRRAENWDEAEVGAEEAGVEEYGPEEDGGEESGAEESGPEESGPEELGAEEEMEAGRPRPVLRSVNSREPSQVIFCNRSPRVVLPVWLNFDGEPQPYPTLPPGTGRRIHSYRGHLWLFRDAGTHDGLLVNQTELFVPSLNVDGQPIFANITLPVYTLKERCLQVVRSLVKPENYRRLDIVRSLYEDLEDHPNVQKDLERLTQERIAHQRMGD

In test [2] the test system is MOLT-4. Description: Induction of apoptosis in human MOLT-4 cells assessed as early apoptotic cells at 10 nM measured after 48 hrs by annexinV-FITC/propidium iodide staining based flow cytometry (reference value: 2%). The test is classed as functional. (Flow cytometry measures light scatter and fluorescence of single cells or particles in a stream.)
In test [3] the target is T1, von Hippel-Lindau disease tumor suppressor/Bcl-2-like protein 1. In words: Binding affinity to VHL/ BCL-XL in human RS4-11 cells assessed as ternary complex formation at up to 300 nM measured after 12 hrs by immunoprecipitation assay. Format: cell-based.
Target sequence in this assay (P40337 whole entry, looked up): as the sequence (P40337 whole entry) above
Target sequence in this assay (Q07817 whole entry, looked up): as the sequence (Q07817 whole entry) above
Test [4] has the same target. Description: Binding affinity to VHL/ BCL-XL in human RS4-11 cells assessed as ternary complex formation at up to 300 nM measured after 12 hrs in presence of VHL-032 by immunoprecipitation assay. The test is classed as cell-based.
Target sequence in this assay (P40337 whole entry, looked up): as the sequence (P40337 whole entry) above
Target sequence in this assay (Q07817 whole entry, looked up): as the sequence (Q07817 whole entry) above
For test [5], the system named is MOLT-4. Description: Induction of apoptosis in human MOLT-4 cells assessed as early apoptotic cells at 10 nM measured after 48 hrs in presence of QVD by annexinV-FITC/propidium iodide staining based flow cytometry (reference value: 2%). The test is classed as functional.
The next test has as its system Platelet. Description: Cytotoxicity against platelets in human PRP assessed as reduction in cell viability measured after 48 hrs by MTS assay. Format: cell-based. Summed up: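 Washed human platelets from PRP were kept in HEPES Tyrode's buffer with 1 µM PGE1 and 0.2 units/mL apyrase at 2×10^8/mL.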
On the technique in general: Formazan colour is commonly taken as a measure of viable cells.

In test [6] the test system is MOLT-4. Description: Induction of apoptosis in human MOLT-4 cells assessed as […] in cleaved caspase-3 level at up to 1000 nM measured after 16 hrs by immunoblotting analysis. The test is classed as functional, cell-based. A digest of the protocol: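 MOLT-4 cells were treated at a range of concentrations for 16 h. Lysates were immunoblotted for cleaved and full caspase-3, cleaved and full PARP, and β-actin; blots representative of three experiments.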
(In general: A western blot detects proteins with antibodies after separation by electrophoresis.)

Test [7] has as its system RS4-11. Description: Cytotoxicity against human RS4-11 cells assessed as reduction in cell viability measured after 48 hrs by MTS assay. To be noted: RS4-11, 48 h. Format: functional, cell-based.
Test [8] is described as follows: Binding affinity to human BCL-XL expressed in Escherichia coli/recombinant human VHL (54 to end residues) fused to human N-terminal GST-tagged elongin-C/elongin -B/N-terminal His-tagged CUL2/Rbx1 expressed in baculovirus infected Sf21 insect cells assessed as ternary complex formation at up to 100000 nM measured after 30 mins by AlphaLISA assay. A digest of the protocol:
(§2)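 Cell-free ternary complex AlphaLISA: 6×His-tagged BCL-XL, BCL-2 or MCL-1 (20 nM) mixed with serially diluted compound (4× dilution) and GST-VCB (20 nM) in 25 mM HEPES pH 7.5, 100 mM NaCl, 0.1% BSA, 0.005% Tween 20. After 30 min at room temperature, glutathione donor beads were added for 15 min, then anti-His acceptor beads for 45 min in the dark. Luminescence was plotted against log compound concentration.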

Test [9] is described as follows: Binding affinity to C-terminal His-tagged human BCL-2 (1 to 211 residues) expressed in Escherichia coli/recombinant human VHL (54 to end residues) fused to human N-terminal GST-tagged elongin-C/elongin -B/N-terminal His-tagged CUL2/Rbx1 expressed in baculovirus infected Sf21 insect cells assessed as ternary complex formation at up to 100000 nM measured after 30 mins by AlphaLISA assay. A digest of the protocol:
as §2

The test system of test [10] is MOLT-4. In words: Induction of apoptosis in human MOLT-4 cells assessed as late apoptotic cells at 10 nM measured after 48 hrs by annexinV-FITC/propidium iodide staining based flow cytometry (reference value: 1%). The test is classed as functional.
The target in test [11] is T1, von Hippel-Lindau disease tumor suppressor/Bcl-2-like protein 1. In words: Protac activity at VHL/BCL-XL in human RS4-11 cells assessed as decrease in BCL-XL protein level by densitometric analysis. Format: cell-based. Summed up:
as §1
Target sequence in this assay (Q07817 whole entry): as above
Target sequence in this assay (P40337 whole entry): as the sequence (P40337 whole entry) above

For test [12] the target is unchanged. Description: Protac activity at VHL/BCL-XL in human MOLT-4 cells assessed as induction of BCL-XL degradation at 10 uM pretreated with MG-132 followed by compound treatement measured after 12 hrs by Western blot analysis. Format: cell-based. A digest of the protocol:
(§3)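 MOLT-4 cells were pretreated with 10 µM VHL-032 or 1 µM MG-132, followed by 12 h compound treatment. BCL-XL and β-actin were immunoblotted; blots representative of three experiments.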
Target sequence in this assay (P40337 whole entry, looked up): as the sequence (P40337 whole entry) above
Target sequence in this assay (Q07817 whole entry, looked up): as the sequence (Q07817 whole entry) above

Test [13] concerns the target T2, von Hippel-Lindau disease tumor suppressor/Apoptosis regulator Bcl-2 (Homo sapiens) (UniProt P10415+P40337). Description: Binding affinity to VHL/BCL-2 in human RS4-11 cells assessed as ternary complex formation at up to 300 nM measured after 12 hrs by immunoprecipitation assay. Format: cell-based.
For test [14], the target named is T1, von Hippel-Lindau disease tumor suppressor/Bcl-2-like protein 1. In words: Binding affinity to Halo-tagged VHL/HiBiT-tagged BCL-XL (unknown origin) expressed in HEK293T cells assessed as ternary complex formation at up to 100000 nM measured after 6 hrs by NanoBRET assay. Format: cell-based. A digest of the protocol:
(§4)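 NanoBRET in live HEK 293T cells. Cells were transfected with HaloTag-VHL (1 µg), HiBit-BCL-XL or HiBit-BCL-2 (10 ng) and LgBit (10 ng). After 24 h they were seeded at 2×10^4 per well in Opti-MEM with 4% FBS, with or without HaloTag 618 ligand, and held overnight. Serial compound doses were given for 6 h at 37 °C, then Nano-Glo substrate was added and mBRET ratios read. Mean ± s.e.m. of two experiments in triplicate.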
Target sequence in this assay (P40337 whole entry, looked up): as the sequence (P40337 whole entry) above
Target sequence in this assay (Q07817 whole entry, looked up): as the sequence (Q07817 whole entry) above

For test [15] the target is unchanged. Description: Protac activity at VHL/BCL-XL in human MOLT-4 cells assessed as induction of BCL-XL degradation at 10 uM pretreated with VHL-032 followed by compound treatement measured after 12 hrs by Western blot analysis. Format: cell-based. Summed up: as §3
Target sequence in this assay (P40337 whole entry, looked up): as the sequence (P40337 whole entry) above
Target sequence in this assay (Q07817 whole entry, looked up): as the sequence (Q07817 whole entry) above
The test system of test [16] is MOLT-4. In words: Induction of apoptosis in human MOLT-4 cells assessed as late apoptotic cells at 10 nM measured after 48 hrs in presence of QVD by annexinV-FITC/propidium iodide staining based flow cytometry (reference value: 1%). Format: functional.
In test [17] the target is T1, von Hippel-Lindau disease tumor suppressor/Bcl-2-like protein 1. Description: Protac activity at VHL/BCL-XL in human MOLT-4 cells assessed as induction of BCL-XL degradation at 100 nM measured up to 72 hrs by Western blot analysis. Format: cell-based. Summed up:
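MOLT-4 cells were treated with 100 nM for a series of times. For washout, cells were treated for 16 h and sampled at times after compound removal. BCL-XL and β-actin were immunoblotted.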
Target sequence in this assay (P40337 whole entry, looked up): as the sequence (P40337 whole entry) above
Target sequence in this assay (Q07817 whole entry, looked up): as the sequence (Q07817 whole entry) above

Test [18] concerns the target T2, von Hippel-Lindau disease tumor suppressor/Apoptosis regulator Bcl-2 (Homo sapiens). Description: Binding affinity to VHL/BCL-2 in human RS4-11 cells assessed as ternary complex formation at up to 300 nM measured after 12 hrs in presence of VHL-032 by immunoprecipitation assay. Format: cell-based.
For test [19] the target is unchanged. In words: Binding affinity to Halo-tagged VHL/HiBiT-tagged BCL-2 (unknown origin) expressed in HEK293T cells assessed as ternary complex formation at up to 100000 nM measured after 6 hrs by NanoBRET assay. Format: cell-based. A digest of the protocol:
as §4

Test [20] has as its system RS4-11. Description: Cytotoxicity against human RS4-11 cells assessed as reduction in cell viability measured after 48 hrs in presence of VHL-032 by MTS assay. Format: functional, cell-based. The following applies: RS4-11, 48 h. A digest of the protocol: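 RS4;11 cells were pretreated with 10 µM VHL-032, then exposed to compound for 48 h. Viability was read by MTS; three independent experiments in triplicate.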

Active and inactive are the calls of the source. The calls are words filed in the database; no cut-off is given here.

For orientation: IC50 means the concentration at which inhibition is half-maximal.

T2 sequence (P10415 whole entry, looked up): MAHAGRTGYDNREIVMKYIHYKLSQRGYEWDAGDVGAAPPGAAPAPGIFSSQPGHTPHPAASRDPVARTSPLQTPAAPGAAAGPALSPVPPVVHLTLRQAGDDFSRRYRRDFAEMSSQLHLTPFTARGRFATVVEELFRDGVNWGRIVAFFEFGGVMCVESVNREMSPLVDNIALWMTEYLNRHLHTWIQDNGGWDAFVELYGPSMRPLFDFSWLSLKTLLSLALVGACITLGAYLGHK
T2 sequence (P40337 whole entry, looked up): as the sequence (P40337 whole entry) above

As for `Cc1ncsc1-c1ccc([C@H](C)NC(=O)[C@@H]2C[C@@H](O)CN2C(=O)[C@@H](NC(=O)CCCCCCCCC(=O)NC[C@]2(C)CCC(c3ccc(Cl)cc3)=C(CN3CCN(c4ccc(C(=O)NS(=O)(=O)c5ccc(N[C@H](CCN6CCOCC6)CSc6ccccc6)c(S(=O)(=O)C(F)(F)F)c5)cc4)CC3)C2)C(C)(C)C)cc1`, the DC50 in test [1] was found to be 14.3 nM; in test [11], 11.6 nM. Moreover, the Activity with MOLT-4 [2] is reported as 25%; in the test on MOLT-4 [5], 1%; with MOLT-4 [10] it was 21%; in the test on MOLT-4 [16] it was 13%. Also, the outcome (in test [3]; in the test with MOLT-4 [6]; in test [8]; in test [9]; in test [13]; in test [14]) was Active. Further, the result in test [17] and in [19] was Active. The result in test [4], in test [12], in test [15] and in test [18] was inactive. Besides, the results for the IC50 in the test with Platelet, in the test with RS4-11 [7] and with RS4-11 [20] were 950 nM, 11.3 nM and 209 nM, respectively.

The values above are taken from ChEMBL document CHEMBL5053511, “Discovery of a Novel BCL-XL PROTAC Degrader with Enhanced BCL-2 Inhibition” (J Med Chem, 2021).
